# Assay results from ChEMBL document CHEMBL1914358, “Virtual screening targeting the urokinase receptor, biochemical and cell-based studies, synthesis, pharmacokinetic characterization, and effect on breast tumor metastasis” (J Med Chem, 2011).
# Active and inactive are the calls of the source. The calls are words filed in the database; no cut-off is given here.
# How the values were obtained:
# [1] = biological target: Urokinase plasminogen activator surface receptor (Homo sapiens, UniProt Q03405); assay: Displacement of […] peptide from human uPAR expressed in drosophila S2 cells by fluorescence polarization assay
# Chain of Urokinase plasminogen activator surface receptor (Q03405 whole entry, the tested form may be a part): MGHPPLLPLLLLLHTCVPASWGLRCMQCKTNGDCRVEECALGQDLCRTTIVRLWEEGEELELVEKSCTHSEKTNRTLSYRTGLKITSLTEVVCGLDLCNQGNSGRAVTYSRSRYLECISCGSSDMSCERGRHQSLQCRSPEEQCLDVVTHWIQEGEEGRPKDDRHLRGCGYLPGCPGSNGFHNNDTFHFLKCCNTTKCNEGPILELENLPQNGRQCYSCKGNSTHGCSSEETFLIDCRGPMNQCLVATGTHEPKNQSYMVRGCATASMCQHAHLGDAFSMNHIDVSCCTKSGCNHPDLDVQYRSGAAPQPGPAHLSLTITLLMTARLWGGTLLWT
# Method in brief: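 Soluble human uPAR (residues 1-283), from stably transfected Drosophila S2 cells, was used at 500 nM with 100 nM AE147-FAM. Inhibitor range 0.78-100 μM in 0.01% Triton X-100/PBS, final 2% DMSO, triplicate. Polarization was read immediately at room temperature (ex 485/em 530 nm).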
# [2] = (§1) Inhibition of human MAPK phosphorylation in MDA-MB-231 cells at 100 uM after 30 mins by Western blot analysis; format: cell-based; conditions: MDA-MB-231, 0.5 h
# Method in brief: (§2)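 MDA-MB-231 cells were exposed to 100 μM compound or 1% DMSO for 30 min and lysed in RIPA buffer with protease and phosphatase inhibitors. Equal protein was run on 4-12% gels under non-reducing conditions and transferred to nitrocellulose. Detection used HRP secondary antibody and chemiluminescence.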
# [3] = biological target: Focal adhesion kinase 1 (Homo sapiens) (UniProt Q05397); assay: Inhibition of human FAK phosphorylation in MDA-MB-231 cells at 100 uM after 30 mins by Western blot analysis; format: cell-based; method in brief: as §2
# Chain of Focal adhesion kinase 1 (Homo sapiens) (Q05397 2-1052 limits assumed): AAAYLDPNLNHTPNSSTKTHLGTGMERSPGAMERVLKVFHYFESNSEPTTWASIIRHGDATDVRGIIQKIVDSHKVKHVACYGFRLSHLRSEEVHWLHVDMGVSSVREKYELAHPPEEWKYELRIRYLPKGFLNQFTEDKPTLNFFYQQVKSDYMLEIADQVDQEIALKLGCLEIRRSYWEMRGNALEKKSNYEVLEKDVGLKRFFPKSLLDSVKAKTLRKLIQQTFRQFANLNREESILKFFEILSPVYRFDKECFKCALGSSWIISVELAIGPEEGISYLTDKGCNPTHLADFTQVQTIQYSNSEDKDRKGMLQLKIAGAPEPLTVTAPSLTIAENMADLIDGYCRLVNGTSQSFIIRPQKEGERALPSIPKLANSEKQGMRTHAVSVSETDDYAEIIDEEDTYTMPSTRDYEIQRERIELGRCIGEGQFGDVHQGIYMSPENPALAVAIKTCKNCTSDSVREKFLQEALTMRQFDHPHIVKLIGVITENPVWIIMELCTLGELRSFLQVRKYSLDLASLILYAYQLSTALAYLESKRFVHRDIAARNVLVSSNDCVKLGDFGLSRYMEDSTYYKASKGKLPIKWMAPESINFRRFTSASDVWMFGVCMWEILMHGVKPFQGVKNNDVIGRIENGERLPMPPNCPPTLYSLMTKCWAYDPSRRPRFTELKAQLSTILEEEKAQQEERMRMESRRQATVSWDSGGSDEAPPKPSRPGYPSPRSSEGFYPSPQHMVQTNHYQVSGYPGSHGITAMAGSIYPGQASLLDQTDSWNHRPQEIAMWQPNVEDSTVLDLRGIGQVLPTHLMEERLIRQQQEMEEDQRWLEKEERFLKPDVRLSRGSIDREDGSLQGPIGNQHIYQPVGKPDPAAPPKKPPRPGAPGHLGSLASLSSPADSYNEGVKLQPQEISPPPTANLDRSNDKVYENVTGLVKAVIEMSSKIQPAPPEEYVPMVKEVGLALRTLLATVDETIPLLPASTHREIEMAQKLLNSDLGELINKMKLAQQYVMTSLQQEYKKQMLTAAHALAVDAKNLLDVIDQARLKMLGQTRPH
# [4] = biological target: Proto-oncogene tyrosine-protein kinase Src (Homo sapiens) (UniProt P12931); assay: Inhibition of human SRC phosphorylation in MDA-MB-231 cells at 100 uM after 30 mins by Western blot analysis; format: cell-based; method in brief: as §2
# Chain of Proto-oncogene tyrosine-protein kinase Src (Homo sapiens) (P12931 2-536 limits assumed): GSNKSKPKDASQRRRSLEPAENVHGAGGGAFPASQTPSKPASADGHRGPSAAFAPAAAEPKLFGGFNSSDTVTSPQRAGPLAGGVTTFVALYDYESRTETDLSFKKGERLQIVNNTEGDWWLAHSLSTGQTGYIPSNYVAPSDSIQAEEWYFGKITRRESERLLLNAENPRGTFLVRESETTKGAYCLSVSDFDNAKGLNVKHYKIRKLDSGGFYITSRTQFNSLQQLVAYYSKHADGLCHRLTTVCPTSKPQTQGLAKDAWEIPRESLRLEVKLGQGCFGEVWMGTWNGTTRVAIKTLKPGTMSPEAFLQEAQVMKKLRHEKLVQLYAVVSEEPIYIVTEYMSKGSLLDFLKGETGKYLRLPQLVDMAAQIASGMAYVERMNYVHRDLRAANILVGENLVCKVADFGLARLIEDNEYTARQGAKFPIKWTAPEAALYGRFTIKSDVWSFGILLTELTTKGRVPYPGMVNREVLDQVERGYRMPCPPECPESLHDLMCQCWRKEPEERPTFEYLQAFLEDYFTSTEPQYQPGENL
# [5] = biological target: Cytochrome P450 2C9 (Homo sapiens, UniProt P11712); assay: Inhibition of CYP2C9 at 1 uM by fluorsecence-based assay; format: ADME
# Chain of Cytochrome P450 2C9 (P11712 whole entry): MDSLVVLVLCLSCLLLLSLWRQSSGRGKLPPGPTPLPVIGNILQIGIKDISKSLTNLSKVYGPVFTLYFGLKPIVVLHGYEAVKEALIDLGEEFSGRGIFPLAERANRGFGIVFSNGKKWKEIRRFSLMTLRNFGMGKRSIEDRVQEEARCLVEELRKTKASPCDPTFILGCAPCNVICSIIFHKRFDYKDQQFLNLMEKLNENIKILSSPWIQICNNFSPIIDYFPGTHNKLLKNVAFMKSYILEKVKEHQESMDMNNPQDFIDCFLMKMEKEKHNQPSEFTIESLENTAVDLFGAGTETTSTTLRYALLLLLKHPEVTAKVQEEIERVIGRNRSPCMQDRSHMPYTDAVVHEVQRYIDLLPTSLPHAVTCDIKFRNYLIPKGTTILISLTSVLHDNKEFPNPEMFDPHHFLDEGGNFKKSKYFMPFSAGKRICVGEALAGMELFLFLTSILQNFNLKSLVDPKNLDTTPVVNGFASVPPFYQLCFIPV
# Method in brief: (§3)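 Fluorescence-based CYP2C9 assay measuring inhibition of fluorescent substrate metabolism at the stated concentration. Sulphaphenazole at 5 μM served as positive control.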
# [6] = biological target: T1, CYP2C9 (Homo sapiens, UniProt P11712); assay: Inhibition of CYP2C9 at 25 uM by fluorsecence-based assay; format: ADME; method in brief: as §3
# T1 sequence (P11712 whole entry): as above
# [7] = system: Nucleic Acid; assay: Displacement of ethidium bromide from salmon sperm DNA at 1 uM by fluorescence assay; format: nucleic-acid assay; conditions: Salmonidae
# Method in brief: (§4)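 Fluorescent intercalator displacement: loss of fluorescence from ethidium bromide bound to salmon sperm DNA, excitation 530 nm, at the stated compound concentration.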
# [8] = system: Nucleic Acid; assay: Displacement of ethidium bromide from salmon sperm DNA at 10 uM by fluorescence assay; format: nucleic-acid assay; conditions: Salmonidae; method in brief: as §4
# [9] = system: Nucleic Acid; assay: Displacement of ethidium bromide from salmon sperm DNA at 25 uM by fluorescence assay; format: nucleic-acid assay; conditions: Salmonidae; method in brief: as §4
# [10] = system: hERG potassium channel KCNH2 (Homo sapiens); assay: Inhibition of human ERG channel at 25 uM =
# [11] = system: hERG potassium channel KCNH2 (Homo sapiens); assay: Inhibition of human ERG potassium channel (hERG) at 1 uM by fluorescence polarization assay
# [12] = system: hERG potassium channel KCNH2 (Homo sapiens); assay: Inhibition of human ERG potassium channel (hERG) at 10 uM by fluorescence polarization assay
# [13] = biological target: T1, CYP2C9; assay: Inhibition of CYP2C9 at 5 uM by fluorsecence-based assay
# [14] = system: MDA-MB-231; assay: Induction of necrosis in human MDA-MB-231 cells at 50 uM after 24 hrs by annexin V-FITC and propidium iodide staining relative to control; format: functional
# Method in brief: (§5)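 MDA-MB-231 grown in DMEM/10% FBS with penicillin/streptomycin, 37 °C, 5% CO2, to 80–90% confluence; exposed to compound or 1% DMSO control for 24 h. Cells detached, washed in cold PBS, 1×10^5 cells in binding buffer stained with annexin V-FITC and propidium iodide 15 min at 25 °C in the dark, analysed by flow cytometry; apoptotic = annexin V+/PI−, necrotic = annexin V+/PI+.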
# [15] = system: MDA-MB-231; assay: Induction of apoptosis in human MDA-MB-231 cells assessed as apoptotic cells at 50 uM after 24 hrs by annexin V-FITC and propidium iodide staining (reference value: 4%); format: functional; method in brief: as §5
# [16] = biological target: T2, Matrix metalloproteinase-9 (Homo sapiens, UniProt P14780); assay: Inhibition of human MMP-9 activity in human MDA-MB-231 cells assessed as ECM degradation after 24 hrs by gelatin zymography assay; format: cell-based
# T2 sequence (P14780 whole entry): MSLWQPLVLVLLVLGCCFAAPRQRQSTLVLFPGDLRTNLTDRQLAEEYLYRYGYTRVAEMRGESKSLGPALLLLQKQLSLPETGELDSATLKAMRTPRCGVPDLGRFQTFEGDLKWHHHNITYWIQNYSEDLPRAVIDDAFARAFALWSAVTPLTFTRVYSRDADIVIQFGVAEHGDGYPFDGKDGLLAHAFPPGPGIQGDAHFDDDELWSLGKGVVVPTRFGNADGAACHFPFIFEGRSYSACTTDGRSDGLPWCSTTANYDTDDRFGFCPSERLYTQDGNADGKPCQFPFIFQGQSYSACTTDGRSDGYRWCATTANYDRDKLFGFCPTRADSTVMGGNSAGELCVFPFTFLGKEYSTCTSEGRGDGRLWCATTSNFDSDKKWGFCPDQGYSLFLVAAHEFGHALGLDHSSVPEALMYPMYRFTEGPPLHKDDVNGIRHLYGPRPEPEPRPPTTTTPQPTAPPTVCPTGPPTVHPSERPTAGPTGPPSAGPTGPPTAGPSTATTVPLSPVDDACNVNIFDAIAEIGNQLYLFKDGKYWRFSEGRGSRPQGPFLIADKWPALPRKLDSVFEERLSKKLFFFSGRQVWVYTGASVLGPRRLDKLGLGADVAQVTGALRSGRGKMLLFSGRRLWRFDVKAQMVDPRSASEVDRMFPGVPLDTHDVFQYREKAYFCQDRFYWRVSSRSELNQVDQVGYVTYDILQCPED
# [17] = system: MDA-MB-231; assay: as §1; format: cell-based; method in brief: as §2
# [18] = system: MDA-MB-231; assay: Antimetastatic activity in human MDA-MB-231 cells assessed as inhibition of cell invasion after 3 hrs by transwell assay; format: functional, cell-based; conditions: MDA-MB-231, 3 h
# [19] = system: MDA-MB-231; assay: Antimetastatic activity in human MDA-MB-231 cells assessed as inhibition of cell migration after 3 hrs by transwell assay; format: functional, cell-based; conditions: MDA-MB-231, 3 h
# Method in brief: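 Serum-starved (4 h) subconfluent cells, 5 × 10^4 in 0.1% FBS DMEM with compound or 1.0% DMSO, were placed in upper chambers of inserts with fibronectin-coated undersides (30 μg/ml). After 3 h at 37°C, 5% CO2, cells on the underside were methanol-fixed, hematoxylin-stained and counted in ten fields (×200). Triplicate; mean ± SE.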
# [20] = system: MDA-MB-231; assay: Antimetastatic activity in human MDA-MB-231 cells assessed as inhibition of cell adhesion after 90 mins by crystal violet staining; format: functional, cell-based; conditions: MDA-MB-231, 1.5 h
# Method in brief: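 Wells were coated with 15 μg/ml fibronectin for 1 h at room temperature, then blocked with 3% heat-denatured BSA for 1 h at 37°C. Subconfluent cells were trypsinized, quenched with soybean trypsin inhibitor and washed in serum-free medium. 2 × 10^4 cells per well with compound, quadruplicate, 90 min at 37°C. Adherent cells were read by crystal violet at 570 nm; mean ± SE.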
# [21] = system: HUVEC; assay: Antiangiogenic activity in human HUVEC cells assessed as inhibition of tube formation by matrigel-based tube formation assay
# [22] = system: MDA-MB-231; assay: Antiproliferative activity against human MDA-MB-231 cells assessed as decrease in cell viability after 3 days by MTT assay; format: functional, cell-based; conditions: MDA-MB-231, 72 h
# Method in brief: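 Cells were grown at 37°C in 10% FBS-DMEM with serially diluted compound, made from 5 mM DMSO stock diluted 1:50 in medium, for 3 days. Viability was read by MTT absorbance at 570 and 630 nm.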
# [23] = system: MDA-MB-231; assay: Induction of apoptosis in human MDA-MB-231 cells at 50 uM after 24 hrs by annexin V-FITC and propidium iodide staining relative to control; format: functional; method in brief: as §5
# [24] = biological target: T2, Matrix metalloproteinase-9; assay: Inhibition of human MMP-9 activity in human MDA-MB-231 cells assessed as ECM degradation at 50 uM after 24 hrs by gelatin zymography assay; format: cell-based
# Method in brief: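 Cells were treated with compound in serum-free medium for 24 h, and conditioned medium was concentrated and protein-normalized. Samples were run on 10% SDS gels containing 1 mg/ml gelatin. Clear bands were quantified after Coomassie staining.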
# [25] = Cmax in mouse at 100 mg/kg, po administered as single dose after 5 hrs by HPLC-MS/MS analysis; format: ADME, organism-based; parameters: dose 100 mg/kg, route oral; conditions: in vivo
# [26] = Tmax in mouse at 100 mg/kg, po administered as single dose by HPLC-MS/MS analysis; format: ADME, organism-based; parameters: dose 100 mg/kg, route oral; conditions: in vivo
# [27] = Half life in mouse at 100 mg/kg, po administered as single dose by HPLC-MS/MS analysis; format: ADME, organism-based; parameters: dose 100 mg/kg, route oral; conditions: in vivo
# [28] = Antitumor activity against human […] cells xenografted in NOD/SCID mouse assessed as decrease in tumor volume at 150 mg/kg, po qd administered 18 days post-implantation measured after 68 days; format: functional; parameters: scale not given: the % may be the effect or the level left
# Method in brief: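 Female NOD/SCID mice bearing mammary fat pad TMD-231 tumours were randomized and dosed from day 18 post-implantation by daily oral gavage at 150 mg/kg or vehicle (n = 11). Caliper measurements were taken over 68 days; volume = (shorter² × longer)/2.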
# [29] = Toxicity in po dosed NOD/SCID mouse xenografted human […] cells; format: organism-based; conditions: in vivo
# [30] = system: TMB-231; assay: Antitumor activity against human […] cells xenografted in NOD/SCID mouse assessed as reduction in lung metastatic lesions at 150 mg/kg, po qd administered 18 days post-implantation measured after 68 days; format: functional, organism-based; parameters: dose 150 mg/kg
# Method in brief: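 Female NOD/SCID mice with mammary fat pad TMD-231 tumours received daily oral gavage at 150 mg/kg or vehicle from day 18 (n = 11). At study end lungs were removed and H&E stained. Metastasis number and size were assessed in 2-5 fields per sample and scored 1+ to 4+ relative to the highest sample by a blinded pathologist.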
# [31] = system: hERG potassium channel KCNH2 (Homo sapiens); assay: Inhibition of human ERG potassium channel (hERG) at 25 uM by fluorescence polarization assay
# [32] = AUC (0 to infinity) in mouse at 50 mg/kg, po administered as single dose by HPLC-MS/MS analysis; conditions: plasma
# [33] = Apparent oral clearance in mouse at 50 mg/kg administered as single dose by HPLC-MS/MS analysis; conditions: in vivo
structure (smiles),measurement,setting,value
c1ccc(C[C@H](CCNCc2ccc3c(c2)OCO3)c2ccc3c(c2)OCO3)cc1 (racemic),Activity,[1],Dose-dependent effect
same,IC50,[2],20 µM
same,inhibition,[3],inactive
same,inhibition,[4],inactive
same,inhibition (INH),[5],Active
same,inhibition at 25 µM,[6],80%
same,inhibition,[7],inactive
same,inhibition,[8],inactive
same,inhibition,[9],30%
same,inhibition,[10],Active
same,inhibition,[11],Active
same,inhibition,[12],Active
Nc1ccc(S(=O)(=O)Nc2ccnn2-c2ccccc2)cc1 [SULFAPHENAZOLE],inhibition at 5 µM,[13],69%
CN(C)c1ccc(CNCCC(Cc2ccccc2)c2ccc3c(c2)OCO3)cc1 (racemic),Ki,[1],20 µM
same,Activity,[14],22%
same,Activity,[15],46%
same,inhibition,[16],Dose-dependent effect
same,inhibition,[17],Active
same,inhibition (INH),[5],Active
same,inhibition at 25 µM,[6],80%
same,inhibition,[7],inactive
same,inhibition,[8],inactive
same,inhibition,[9],30%
Cc1cc(C)cc(NC(=O)c2cnn(-c3ccc(C(C)C)cc3)c2C2CCNCC2)c1,Activity,[1],Dose-dependent effect
same,IC50,[18],30 µM
same,IC50,[19],40 µM
same,IC50,[20],45 µM
same,IC50,[21],3 µM
same,IC50,[22],6 µM
same,Activity,[23],51%
same,Activity,[14],21%
same,IC50,[16],25 µM
same,inhibition,[16],Dose-dependent effect
same,inhibition,[24],93%
same,inhibition,[17],Active
same,inhibition at 25 µM,[6],20%
same,inhibition,[7],inactive
same,inhibition,[8],inactive
same,inhibition,[9],< 10%
same,Cmax,[25],4410 ng/mL
same,Tmax,[26],1 h
same,half-life,[27],2.18 h
same,Activity,[28],20%
same,MTD,[29],150 mg/kg
same,Activity,[30],Active
same,inhibition,[31],60%
same,AUC(0-inf),[32],47200 ng·h/mL
same,CL/F,[33],0.7 mL/min
